Assays:
[1] = Tmax value after oral dose of 3 mg/kg; assay type: ADME, organism-based; parameters: dose 3 mg/kg, route oral; details: in vivo
In short: (§1)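 Male Sprague-Dawley-derived rats. Compound was given in normal saline at 1 mL/kg, either as a slow iv bolus into the jugular vein or orally by gavage. Plasma underwent liquid-liquid extraction and reverse-phase HPLC. Terminal elimination half-life and time of observed peak concentration were taken from the profiles.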

[2] = Volume of distribution of the terminal phase (= CLp+ plasma elimination rate constant) after intravenous dose of 0.3 mg/kg; assay type: ADME, organism-based; parameters: dose 0.3 mg/kg, route intravenous; details: read-out: Vbeta
In short: (§2)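 Jugular-vein slow iv bolus (normal saline, 1 mL/kg) in male Sprague-Dawley-derived rats. Plasma was sampled via the tail vein at 0.1–24 h and measured by reverse-phase HPLC after liquid-liquid extraction. Central volume was taken as dose divided by plasma concentration at time zero. Terminal-phase volume was derived from clearance and the plasma elimination rate constant.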

[3] = Volume of distribution of central compartment (= dose+ plasma concentration at time zero) after intravenous dose of 0.3 mg/kg; assay type: ADME, organism-based; parameters: dose 0.3 mg/kg, route intravenous; details: read-out: VI; in short: as §2
[4] = Cmax value after oral dose of 0.1 mg//kg; assay type: ADME, organism-based; parameters: dose 0.1 mg//kg, route oral; details: in vivo
In short: (§3)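 Male Sprague-Dawley-derived rats were dosed with compound in normal saline (1 mL/kg), by gavage or as a slow IV bolus into the jugular vein. Heparinized tail-vein blood was taken at 0.25-24 h, extracted liquid-liquid and assayed by reverse-phase HPLC. Cmax is the observed peak concentration and AUC is mean (SEM). F compares oral with IV AUC, corrected for dose and assuming dose proportionality.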

[5] = system: Rattus norvegicus; assay: % decrease in blood pressure after 4 hours in male rats at a dose of 0.3 mg/kg by using Renal artery hypertensive model; assay type: functional
In short: (§4)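 Male Sprague-Dawley rats (300-350 g) were made hypertensive by renal artery ligation and used on day 6 or 7 after ligation. Arterial pressure was measured from an indwelling femoral artery catheter, with blood pressure and heart rate recorded on line. Read-out is % decrease in blood pressure at 4 h, ±SEM, with number of rats.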

[6] = system: Rattus norvegicus; assay: % decrease in blood pressure after 4 hours at a dose of 1 mg/kg in male rats by using Renal artery hypertensive model; assay type: functional; in short: as §4
[7] = Bioavailability after oral dose of 1 mg/kg; assay type: ADME, organism-based; details: eutheria, in vivo; in short: as §3
[8] = Area under curve after oral dose of 1 mg/kg; assay type: ADME, organism-based; parameters: dose 1 mg/kg, route oral; details: in vivo; in short: as §3
[9] = Volume of distribution of central compartment (= dose+ plasma concentration at time zero) after intravenous dose of 1 mg/kg; assay type: ADME, organism-based; parameters: dose 1 mg/kg, route intravenous; details: read-out: VI; in short: as §2
[10] = Half-life period of compound after intravenous dose of 1 mg/kg; assay type: ADME, organism-based; parameters: dose 1 mg/kg, route intravenous; details: in vivo; in short: as §1
[11] = Cmax value after oral dose of 1 mg/kg; assay type: ADME, organism-based; parameters: dose 1 mg/kg, route oral; details: in vivo; in short: as §3
[12] = Area under curve after oral dose of 0.3 mg/kg; assay type: ADME, organism-based; parameters: dose 0.3 mg/kg, route oral; details: in vivo; in short: as §3
[13] = Area under curve after oral dose of 0.1 mg//kg; assay type: ADME; in short: as §3
[14] = system: Rattus norvegicus; assay: % decrease in blood pressure after 4 hours at a dose of 1 mg/kg in male rats by using Furosemide-treated spontaneous hypertensive model; assay type: functional
In short: (§5)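 Male SHR, 20-24 weeks old, pretreated with furosemide 10 mg/kg sc at 22 and 4 h before the experiment; compound dosed orally. Arterial pressure was recorded from an indwelling femoral artery catheter with on-line blood pressure and heart rate analysis. Read-out is % fall in blood pressure at 4 h and at 24 h, ±SEM, with number of rats.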

[15] = Half-life period after oral dose of 0.1 mg//kg; assay type: ADME, organism-based; details: in vivo; in short: as §3
[16] = Plasma clearance after intravenous dose of 0.3 mg/kg; assay type: ADME, organism-based; parameters: dose 0.3 mg/kg, route intravenous; details: read-out: Clp
In short: (§6)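 Male Sprague-Dawley-derived rats received a slow iv bolus into the jugular vein of the compound in normal saline (1 mL/kg). Tail-vein heparinized blood was drawn from 0.1 to 24 h and assayed by reverse-phase HPLC after liquid-liquid extraction. Total plasma clearance was calculated as dose divided by AUC and reported as mean (SEM).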

[17] = Bioavailability after oral dose of 3 mg/kg; assay type: ADME, organism-based; details: eutheria, in vivo; in short: as §3
[18] = system: Rattus norvegicus; assay: % decrease in blood pressure after 4 hours at a dose of 0.1 mg/kg in male rats by using Furosemide-treated spontaneous hypertensive model; assay type: functional; in short: as §5
[19] = Plasma clearance after intravenous dose of 1 mg/kg; assay type: ADME, organism-based; parameters: dose 1 mg/kg, route intravenous; details: read-out: Clp; in short: as §6
[20] = Volume of distribution of the terminal phase (= CLp+ plasma elimination rate constant) after intravenous dose of 3 mg/kg; assay type: ADME, organism-based; parameters: dose 3 mg/kg, route intravenous; details: read-out: Vbeta; in short: as §2
[21] = Half-life period after oral dose of 3 mg/kg; assay type: ADME, organism-based; parameters: dose 3 mg/kg, route oral; details: in vivo; in short: as §3
[22] = Tmax value after oral dose of 0.3 mg/kg; assay type: ADME, organism-based; parameters: dose 0.3 mg/kg, route oral; details: in vivo; in short: as §1
[23] = system: Rattus norvegicus; assay: % decrease in blood pressure after 24 hours at a dose of 0.1 mg/kg in male rats by using Furosemide-treated spontaneous hypertensive model; assay type: functional; in short: as §5
[24] = Tmax value after oral dose of 1 mg/kg; assay type: ADME, organism-based; parameters: dose 1 mg/kg, route oral; details: in vivo; in short: as §1
[25] = Volume of distribution of the terminal phase (= CLp+ plasma elimination rate constant) after intravenous dose of 1 mg/kg; assay type: ADME, organism-based; parameters: dose 1 mg/kg, route intravenous; details: read-out: Vbeta; in short: as §2
[26] = Plasma clearance after intravenous dose of 3 mg/kg; assay type: ADME, organism-based; parameters: dose 3 mg/kg, route intravenous; details: read-out: Clp; in short: as §6
[27] = Tmax value after oral dose of 0.1 mg//kg; assay type: ADME, organism-based; details: in vivo; in short: as §1
[28] = system: Rattus norvegicus; assay: % decrease in blood pressure after 24 hours at a dose of 1 mg/kg in male rats by using Furosemide-treated spontaneous hypertensive model; assay type: functional; in short: as §5
[29] = Area under curve after oral dose of 3 mg/kg; assay type: ADME, organism-based; parameters: dose 3 mg/kg, route oral; details: in vivo; in short: as §3
[30] = Bioavailability after oral dose of 0.3 mg/kg; assay type: ADME, organism-based; details: eutheria, in vivo; in short: as §3
[31] = Half-life period after oral dose of 0.3 mg/kg; assay type: ADME, organism-based; parameters: dose 0.3 mg/kg, route oral; details: in vivo; in short: as §3
[32] = system: Rattus norvegicus; assay: % decrease in blood pressure after 4 hours in male rats at a dose of 0.03 mg/kg by using Renal artery hypertensive model; assay type: functional; in short: as §4
[33] = Cmax value after oral dose of 0.3 mg/kg; assay type: ADME, organism-based; parameters: dose 0.3 mg/kg, route oral; details: in vivo; in short: as §3
[34] = Half-life period of compound after intravenous dose of 3 mg/kg; assay type: ADME, organism-based; parameters: dose 3 mg/kg, route intravenous; details: in vivo; in short: as §1
[35] = biological target: T1, Type-1 angiotensin II receptor A (Rattus norvegicus, UniProt P25095); assay: Binding affinity against angiotensin II receptor from rat liver
T1 sequence (P25095 whole entry): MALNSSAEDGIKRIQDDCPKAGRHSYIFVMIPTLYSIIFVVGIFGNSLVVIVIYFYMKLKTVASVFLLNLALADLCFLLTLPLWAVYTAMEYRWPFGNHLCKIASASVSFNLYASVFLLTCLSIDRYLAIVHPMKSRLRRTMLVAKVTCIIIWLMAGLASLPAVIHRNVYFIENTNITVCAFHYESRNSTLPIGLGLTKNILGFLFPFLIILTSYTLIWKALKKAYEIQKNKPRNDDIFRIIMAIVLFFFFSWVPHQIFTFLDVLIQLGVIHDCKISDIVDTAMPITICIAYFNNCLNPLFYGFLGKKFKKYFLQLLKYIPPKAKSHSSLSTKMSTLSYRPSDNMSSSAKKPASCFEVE
In short: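 Rat liver membranes were incubated with [125I]-saralasin to measure angiotensin II type 1 receptor binding. Nonspecific binding was defined with 1 µM angiotensin.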

[36] = Bioavailability after oral dose of 0.1 mg//kg; assay type: ADME, organism-based; details: eutheria, in vivo; in short: as §3
[37] = Half-life period after oral dose of 1 mg/kg; assay type: ADME, organism-based; parameters: dose 1 mg/kg, route oral; details: in vivo; in short: as §3
[38] = Cmax value after oral dose of 3 mg/kg; assay type: ADME, organism-based; parameters: dose 3 mg/kg, route oral; details: in vivo; in short: as §3
[39] = Volume of distribution of central compartment (= dose+ plasma concentration at time zero) after intravenous dose of 3 mg/kg; assay type: ADME, organism-based; parameters: dose 3 mg/kg, route intravenous; details: read-out: VI; in short: as §2
[40] = Half-life period of compound after intravenous dose of 0.3 mg/kg; assay type: ADME, organism-based; parameters: dose 0.3 mg/kg, route intravenous; details: in vivo; in short: as §1
[41] = system: Rattus norvegicus; assay: % decrease in blood pressure after 4 hours in male rats at a dose of 0.01 mg/kg by using Renal artery hypertensive model; assay type: functional; in short: as §4
[42] = biological target: T2, Type-1 angiotensin II receptor (Oryctolagus cuniculus, UniProt P34976); assay: Antagonistic ability of angiotensin II to contract rabbit aorta; assay type: functional, tissue-based; details: read-out: pA2 (converted)
T2 sequence (P34976 whole entry): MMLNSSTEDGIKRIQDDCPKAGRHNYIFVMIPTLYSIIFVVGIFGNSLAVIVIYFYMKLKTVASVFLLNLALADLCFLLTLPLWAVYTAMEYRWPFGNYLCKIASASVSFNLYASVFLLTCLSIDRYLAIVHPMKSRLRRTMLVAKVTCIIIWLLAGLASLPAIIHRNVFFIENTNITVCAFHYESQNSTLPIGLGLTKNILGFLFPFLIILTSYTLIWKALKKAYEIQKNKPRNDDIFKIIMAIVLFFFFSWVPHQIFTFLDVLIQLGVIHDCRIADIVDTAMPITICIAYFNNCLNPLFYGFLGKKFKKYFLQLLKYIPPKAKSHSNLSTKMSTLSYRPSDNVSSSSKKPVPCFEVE
In short: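 Angiotensin II contraction of rabbit aortic rings. Full pA2 from several drug concentrations by Schild plot (log drug concentration vs log(EC50 ratio-1)); EC50 ratio is the angiotensin II EC50 with drug over that without drug.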

CCCN(Cc1ccc(-c2ccccc2-c2nnn[nH]2)cc1)c1ncccc1C(=O)O
Tmax [1]: 0.9 h | Vd [2]: 0.17 L/kg | Vd [3]: 0.04 L/kg | Cmax [4]: 490 ng/mL | Decrease in blood pressure [5]: 36% | Decrease in blood pressure [6]: 40% | bioavailability [7]: 34.9% | AUC [8]: 28.87 µg/h/mL | Vd [9]: 0.04 L/kg | half-life [10]: 7.1 h | Cmax [11]: 2770 ng/mL | AUC [12]: 24.44 µg/h/mL | AUC [13]: 8.21 µg/h/mL | Decrease in blood pressure [14]: 32% | half-life [15]: ≤ 12 h | clearance [16]: 0.07 mL/min | bioavailability [17]: 36.3% | Decrease in blood pressure [18]: 23% | clearance [19]: 0.07 mL/min | Vd [20]: 0.12 L/kg | half-life [21]: 5.7 h | Tmax [22]: 1.4 h | Decrease in blood pressure [23]: 36% | Tmax [24]: 0.9 h | Vd [25]: 0.13 L/kg | clearance [26]: 0.07 mL/min | Tmax [27]: 1.3 h | Decrease in blood pressure [28]: 46% | AUC [29]: 90.15 µg/h/mL | bioavailability [30]: 97.2% | half-life [31]: > 12 h | Decrease in blood pressure [32]: 10% | Cmax [33]: 1350 ng/mL | half-life [34]: 6.6 h | Ki [35]: 0.61 nM | bioavailability [36]: 97.9% | half-life [37]: 6.9 h | Cmax [38]: 9600 ng/mL | Vd [39]: 0.04 L/kg | half-life [40]: 9.5 h | Decrease in blood pressure [41]: 22%

CCc1cc(OCc2ccc(-c3ccccc3-c3nn[nH]n3)cc2)c2nc(OC(C)C)ccc2n1
Kb [42]: 0.1 nM

— ChEMBL document CHEMBL1126796, “2-(Alkylamino)nicotinic acid and analogs. Potent angiotensin II antagonists” (J Med Chem, 1993)
